Test results published in article PMC7951180 (Nature cell biology, 2020).

What was measured:
[1] = system: hiPS-SkMCs; test: Immunoprecipitation and immunoblotting in hiPS-SkMCs; type: cell-based, human; settings: IB; for Ub-DMD in K3584R mutant knockin BMD iPS-SkMCs: GM04981 K3584R
[2] = system: indicated genes; test: RT-qPCR of indicated genes and microRNAs; settings: Dmd C3333Y QUA; 10 mg/kg subQ every three days
[3] = Pharmacokinetics; type: in vivo, mouse; settings: biotin-labeled, 10 mg/kg single dose, wild type C57BL/6 mice, 3–72 hours; dot-blot, n=5 animals per time point
Method in brief: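 A single 10 mg/kg dose of biotinylated H19 mimic (i.p. or subQ) or AGR-H19 (subQ) was given to wild type C57BL/6 mice. Muscle, heart, liver, kidney and lung were taken at 3, 12, 24, 48 or 72 h. Small RNA was dot-blotted against a 2-fold standard series of 1 μg–1 pg and detected with streptavidin-HRP. Levels are given as ng/g tissue, with PK parameters from nonlinear regression. n=5/time point.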

[4] = system: Dmd C3333Y mice; test: IF staining of DMD and Ub-DMD; type: in vivo, mouse; settings: Dmd C3333Y mice QUA, AGR mimics 10 mg/kg subQ every three days, Nifenazone 10 mg/kg i.p. daily, n=5
Method in brief: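 Quadriceps sections from Dmd WT and Dmd C3333Y mice on control or test mimics, vehicle, or daily i.p. drug were immunostained for DMD and Ub-DMD (Lys3584). Intensity was quantified from average staining intensity and percentage of positively stained cells. Mean±SD, n=5 animals/group, one-way ANOVA.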

[5] = system: Dmd C3333Y mice; test: Forelimb grip strength test of treated Dmd C3333Y mice; type: in vivo, mouse; settings: AGR mimics 10 mg/kg subQ every three days, Nifenazone 10 mg/kg i.p. daily
[6] = system: Dmd C3333Y mice; test: Fibrotic area in the heart of treated Dmd C3333Y mice; type: in vivo, mouse; settings: 4 to 24 weeks of age, AGR mimics 10 mg/kg subQ every three days, Nifenazone 10 mg/kg i.p. daily, n=5
Method in brief: (§1)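 Male and female Dmd WT and Dmd C3333Y mice were dosed from 4 weeks to 16 or 24 weeks of age. […] Groups were randomised by age and sex. Left ventricular values or cardiac fibrotic area percentage are reported as mean±SD, n=5/group, one-way ANOVA.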

[7] = system: Dmd C3333Y mice; test: Echocardiography; type: in vivo, mouse; settings: 4 to 24 weeks of age, AGR mimics 10 mg/kg subQ every three days, Nifenazone 10 mg/kg i.p. daily, n=5
Method in brief: as §1

[8] = Body weight measurement; type: in vivo, mouse; settings: Dmd C3333Y mice from 4 weeks of age; AGR mimics 10 mg/kg subQ every three days; Nifenazone 10 mg/kg i.p. daily
Method in brief: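 Weighed weekly in male Dmd WT (scramble- or vehicle-treated) and Dmd C3333Y mice during dosing from 4 weeks of age, to 16 weeks for the i.p. drug arm. AGR-Scr and AGR-H19 mut served as control mimics. Mean±SD, n=5 mice/group, two-way ANOVA.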

[9] = Blood biochemistry; type: in vivo, mouse; settings: Dmd C3333Y mice from 4 weeks of age; AGR mimics 10 mg/kg subQ every three days; Nifenazone 10 mg/kg i.p. daily
[10] = Serum IGF1 and IGF2 concentration; type: in vivo, mouse; settings: Dmd C3333Y mice; 10 mg/kg subQ every three days
Method in brief: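 Serum IGF1 and IGF2 were measured in Dmd WT and Dmd C3333Y mice under the treatment arms. AGR mimics were dosed from 4 weeks of age to 16 or 24 weeks. Mean±SD, n=5 mice/group, one-way ANOVA.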

[11] = system: mdx mice; test: IF staining of DMD and Ub-DMD in QUA of mdx mice with PPMO23 exon skipping; type: in vivo, mouse; settings: PPMO23 15 mg/kg i.v. biweekly alone, or with AGR-H19 10 mg/kg s.q. every three days or Nifenazone 10 mg/kg i.p. daily; 4 to 24 weeks of age; n=5
Method in brief: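 Controls were male C57BL/10J mice on scramble RNA plus vehicle, and mdx mice on scramble. Quadriceps were immunostained for DMD and Ub-DMD, and intensity was scored as average intensity × percentage positive cells. Mean±SD, n=5/condition, one-way ANOVA.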

[12] = target: TRIM63 (Homo sapiens, UniProt Q969Q1); test: Screen of small molecule inhibitors targeting TRIM63; type: biochemical; settings: library of 2027 bioactive compounds; Ub-DMD (Lys3584) antibody, OD450
Method in brief: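 The library screen measured DMD poly-ubiquitination by sandwich ELISA, with His6-TUBE capture and Ub-DMD (Lys3584) antibody detection read at OD450. Background-subtracted mean absorbance per compound was normalised to DMSO-treated samples and expressed as log2 fold change.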

[13] = system: hiPS-SkMCs; test: IF staining / IB of DMD and Ub-DMD; type: cell-based, human; settings: iPS-SkMCs and iPS-CMs derived from BMD patients; Nifenazone 10 μM, 72 hours
Method in brief: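 Skeletal muscle cells came from iPSCs reprogrammed from fibroblasts of a healthy donor (GM09503) and four BMD donors (GM04981, GM02298, GM05089, GM04569). iPSCs were kept feeder-free on Matrigel in mTeSR1. For IF, myoblasts on collagen I-coated coverslips grew to confluence, then spent 4 days in myotube medium before 4% paraformaldehyde fixation. IF intensity combined average staining and percentage of positive cells; n=5 independent experiments, two-way ANOVA. Immunoblots were repeated twice.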

TRIM63, sequence (Q969Q1 whole entry): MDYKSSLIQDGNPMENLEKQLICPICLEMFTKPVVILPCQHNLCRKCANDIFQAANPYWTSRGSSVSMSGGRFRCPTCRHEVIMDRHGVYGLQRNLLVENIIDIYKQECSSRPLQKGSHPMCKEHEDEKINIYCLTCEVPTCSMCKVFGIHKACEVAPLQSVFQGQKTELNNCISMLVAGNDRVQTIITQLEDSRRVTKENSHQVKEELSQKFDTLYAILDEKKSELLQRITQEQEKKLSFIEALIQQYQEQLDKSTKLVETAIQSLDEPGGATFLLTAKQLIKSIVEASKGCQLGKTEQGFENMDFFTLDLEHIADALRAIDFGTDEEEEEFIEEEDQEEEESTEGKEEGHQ

Row | Molecule | Ub-DMD in K3584R mutant knockin BMD iPS-SkMCs [1] | Expression status of microRNAs tested [2] | Amount in skeletal and cardiac muscles after dosing [3] | Dystrophin level in skeletal muscle [4] | Ub-DMD level in skeletal muscle [4] | Muscle strength [5] | Fibrotic area in the heart [6] | Heart function (left ventricular ejection fraction and fraction shortening) [7] | Body weight [8] | Liver or kidney function [9] | Serum IGF1/IGF2 [10] | Dystrophin protein in skeletal muscle of mdx mice [11] | Ub-DMD (poly-Ub) in skeletal muscle of mdx mice [11] | Inhibition of the enzymatic activities of TRIM63 in vitro (screen) [12] | Dystrophin protein stability [13] | Status of Ub-DMD (Lys3584) [13] | Ub-DMD in hiPS-SkMCs upon NIF treatment ([1]; vehicle or NIF)
1 | N-terminal-ELTNEIPAELTNEIPA-Linker-5'-[2’-F-C][2’-F-U][2’-F-C][2’-F-U][2’-F-U][2’-F-U][2’-F-G][2’-F-U][2’-F-U][2’-F-U][2’-F-C][2’-F-U][2’-F-G][2’-F-A][2’-F-G][2’-F-C][2’-F-U][2’-F-U][2’-F-U][2’-F-C][2’-F-C][2’-F-U][2’-F-G][2’-F-U][2’-F-C][2’-F-U][2’-F-U][2’-F-U][2’-F-C][2’-F-C]-3' [AGR-H19] | minimally affected | minimal effects | substantial amount | elevated | reduced | improved | reduced | increased | minimal effects | minimal effects | minimal effects | significantly increased | reduced | – | – | – | –
2 | Cc1c(NC(=O)c2cccnc2)c(=O)n(-c2ccccc2)n1C [Nifenazone] | minimally affected | – | – | restored | decreased | significantly improved | reduced | improved | minimally affected | minimally affected | – | significantly increased | reduced | effective inhibition | stabilized dystrophin | attenuated | inhibited
3 | RXRRBRRXRRBRXB [PPMO23] | – | – | – | – | – | – | – | – | – | – | – | partially restored | robust | – | – | – | –
